Experimental data reported in paper PMC7401491 (Investigative Ophthalmology & Visual Science, 2020).
Where two headings read alike, the source gives them in different places. Ends that are not written are not given here.

B2: cationic antimicrobial protein of 37 kDa (CAP37) (natural protein, human, UniProt P20160 27-248, looked up)
chain: IVGGRKARPRQFPFLASIQNQGRHFCGGALIHARFVMTAASCFQSQNPGVSTVVLGAYDLRRRERQSRQTFSISSMSENGYDPQQNLNDLMLLQLDREANLTSSVTILPLPLQNATVEAGTRCQVAGWGSQRSGGRLSRFPRFVNVTVTPEDQCRPNNVCTGVLTRRGGICNGDGGTPLVCEGLAHGVASFSLGPCGRGPDFFTRVALFRDWIDGVLNNPGP
B3: recombinant human S100 calcium binding protein S100A8 (untagged) (natural protein, UniProt P05109 1-93, looked up)
chain: MLTELEKALNSIIDVYHKYSLIKGNFHAVYRDDLKKLLETECPQYIRKKGADVWFKELDINTDGAVNFQEFLILVIKMGVAAHKKSHEESHKE

Tests used:
TLR4/MD-2 complex = TLR4/MD-2 complex (Homo sapiens, UniProt O00206+Q9Y6Y9); assay: ELISA binding of His-tagged TLR4/MD-2 complex to coated proteins/peptides; conditions: for Binding of TLR4/MD-2 to coated protein/peptide (in words): ELISA, TLR4/MD-2 at 10 nM, compared with BSA
Method in brief: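 ELISA against coated protein or peptide at 5 µg/ml (PBS pH 7.4; 2 h RT, then 4°C overnight), blocked with 3% BSA/PBST. Recombinant human TLR4/MD-2 complex, both chains His-tagged, 0–100 nM in PBST/0.1% BSA, 70 min at 37°C. Probed with anti-His mAb 1.0 µg/ml, then peroxidase secondary; OD 492 nm. 0-nM values subtracted; Kd derived; compared with BSA. Mean ± SEM, three independent experiments.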

[1] = biological target: T1, CAP37-derived peptide 120-146 WH (human); assay: ELISA
T1 sequence (P20160 146-172 with Q131W R132H, looked up): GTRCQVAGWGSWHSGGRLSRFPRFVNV

[2] = biological target: CAP37-derived peptide 120-146 WH 5RMP (human); assay: ELISA
[3] = biological target: T2, CAP37-derived peptide 20-44 (human); assay: ELISA
T2 sequence (P20160 46-70, looked up): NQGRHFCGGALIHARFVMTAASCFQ

[4] = biological target: CAP37-derived peptide 20-44 5RMP (human); assay: ELISA
[5] = biological target: T1, CAP37-derived peptide 120-146 WH (human); assay: ELISA; remark: listed apart in the source
[6] = biological target: CAP37-derived peptide 120-146 WH 5RMP (human); assay: ELISA; remark: listed apart in the source
[7] = biological target: T2, CAP37-derived peptide 20-44 (human); assay: ELISA; remark: listed apart in the source
[8] = biological target: CAP37-derived peptide 20-44 5RMP (human); assay: ELISA; remark: listed apart in the source
[9] = biological target: B3; assay: ELISA
[10] = biological target: B2; assay: ELISA
TLR4 = TLR4 (Homo sapiens, UniProt O00206); assay: HEK-Blue hTLR4 stimulation assay; assay type: cell-based; conditions: HEK-hTLR4 cells
Method in brief: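 HEK-Blue hTLR4 cells (human TLR4, MD-2, CD14, NF-κB/AP-1-driven SEAP), passages 3–15, detached with warm PBS and suspended serum-free at 1.4 × 10^5 cells/ml. Test compound in nuclease-free water at final 10 nM–100 µM; 24 h, 37°C, 5% CO2. SEAP read with Quanti-Blue, 3 h, OD 630 nm, normalised to BCA protein. Untreated background subtracted; expressed as % of 50-nM S100A9. Three experiments in triplicate.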

[11] = system: TLR4 activation by S100A9; assay: HEK-Blue hTLR4 assay, effect on activation of TLR4 by 10-nM S100A9; assay type: cell-based, human
S100A8 = assay: ELISA binding of CAP37 to S100A8; parameters: species or system human; conditions: data not shown
[12] = biological target: T3, recombinant human TLR4/myeloid differentiation factor 2 (MD-2) complex (human, UniProt O00206 24-631; Q9Y6Y9 19-160); assay: ELISA
[13] = biological target: T3, recombinant human TLR4/myeloid …; assay: ELISA; remark: listed apart in the source

Chain of TLR4/MD-2 complex (O00206 24-631 limits assumed): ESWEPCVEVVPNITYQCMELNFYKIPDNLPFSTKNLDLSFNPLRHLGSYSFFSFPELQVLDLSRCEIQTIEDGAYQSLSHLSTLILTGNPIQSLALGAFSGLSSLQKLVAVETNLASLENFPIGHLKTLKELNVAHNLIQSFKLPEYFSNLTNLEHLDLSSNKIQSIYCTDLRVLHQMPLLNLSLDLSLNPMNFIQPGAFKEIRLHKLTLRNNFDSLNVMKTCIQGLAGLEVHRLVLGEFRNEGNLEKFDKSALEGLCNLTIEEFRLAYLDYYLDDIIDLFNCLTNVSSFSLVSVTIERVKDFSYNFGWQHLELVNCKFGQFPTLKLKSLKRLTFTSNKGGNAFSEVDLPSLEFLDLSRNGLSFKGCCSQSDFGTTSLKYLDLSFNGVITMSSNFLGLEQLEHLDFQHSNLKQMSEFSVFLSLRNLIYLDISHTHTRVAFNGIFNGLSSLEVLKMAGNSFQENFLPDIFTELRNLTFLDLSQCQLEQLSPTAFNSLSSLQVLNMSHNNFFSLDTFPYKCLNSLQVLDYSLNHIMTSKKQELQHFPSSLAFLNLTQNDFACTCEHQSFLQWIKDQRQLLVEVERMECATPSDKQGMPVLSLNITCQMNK
Chain of TLR4/MD-2 complex (Q9Y6Y9 17-160 partner limits assumed): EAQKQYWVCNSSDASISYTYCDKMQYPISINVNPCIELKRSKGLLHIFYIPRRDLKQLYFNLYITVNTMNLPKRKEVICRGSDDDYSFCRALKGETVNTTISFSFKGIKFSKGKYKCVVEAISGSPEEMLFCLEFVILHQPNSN
Chain of TLR4 (O00206 24-839): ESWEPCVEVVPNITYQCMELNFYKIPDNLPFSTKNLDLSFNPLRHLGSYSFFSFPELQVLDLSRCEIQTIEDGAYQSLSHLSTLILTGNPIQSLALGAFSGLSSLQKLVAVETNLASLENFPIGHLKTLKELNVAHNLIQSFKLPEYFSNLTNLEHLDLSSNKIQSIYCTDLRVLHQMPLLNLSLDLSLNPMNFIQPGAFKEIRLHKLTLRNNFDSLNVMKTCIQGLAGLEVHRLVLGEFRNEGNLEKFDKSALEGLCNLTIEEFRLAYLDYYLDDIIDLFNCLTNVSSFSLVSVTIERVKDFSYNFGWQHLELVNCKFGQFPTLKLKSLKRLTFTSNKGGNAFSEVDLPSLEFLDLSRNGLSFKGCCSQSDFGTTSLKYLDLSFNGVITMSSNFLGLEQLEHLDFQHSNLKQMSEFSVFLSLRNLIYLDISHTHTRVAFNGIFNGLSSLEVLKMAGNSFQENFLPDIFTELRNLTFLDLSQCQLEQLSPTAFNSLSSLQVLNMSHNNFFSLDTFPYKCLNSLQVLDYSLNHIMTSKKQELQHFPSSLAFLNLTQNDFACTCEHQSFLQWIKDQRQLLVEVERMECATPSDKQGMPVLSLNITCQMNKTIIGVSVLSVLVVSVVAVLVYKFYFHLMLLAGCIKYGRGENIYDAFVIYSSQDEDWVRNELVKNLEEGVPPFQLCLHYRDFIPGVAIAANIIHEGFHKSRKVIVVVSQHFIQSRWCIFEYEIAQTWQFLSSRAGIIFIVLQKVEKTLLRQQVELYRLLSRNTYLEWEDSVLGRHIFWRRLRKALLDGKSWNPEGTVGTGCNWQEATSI
Chain of TLR4 (Q9Y6Y9 17-160 partner limits assumed): as the sequence (Q9Y6Y9 17-160 partner limits assumed) above
T3 sequence (O00206 24-631, chain 1 of 2): as the sequence (O00206 24-631 limits assumed) above
T3 sequence (Q9Y6Y9 19-160, chain 2 of 2): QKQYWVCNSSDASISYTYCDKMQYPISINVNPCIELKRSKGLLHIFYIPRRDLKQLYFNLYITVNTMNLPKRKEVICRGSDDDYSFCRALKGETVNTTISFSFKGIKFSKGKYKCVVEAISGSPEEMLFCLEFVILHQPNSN

## CG: cathepsin G purified from human neutrophils
TLR4/MD-2 complex
  Binding of TLR4/MD-2 to coated protein/peptide (in words): did not significantly interact

## NE: neutrophil elastase purified from human neutrophils
TLR4/MD-2 complex
  Binding of TLR4/MD-2 to coated protein/peptide (in words): did not significantly interact

## recombinant human TLR4/myeloid differentiation factor 2 (MD-2) complex (from UniProt O00206 24-631; Q9Y6Y9 19-160)
[1]
  Kd: 0.229 µM
[2]
  Kd: 0.0189 µM
[3]
  Kd: 0.0906 µM
[4]
  Kd: 0.27 µM

## LDREANLTSSVTILPLPLQNATVEAGTR [95-122]
TLR4/MD-2 complex
  Binding of TLR4/MD-2 to coated protein/peptide (in words): only minimal interaction

B1: recombinant human S100 calcium-binding protein A9 (S100A9), C-terminus 8-His tag (natural protein, UniProt P06702 1-114, looked up)
chain: MTCKMSQLERNIETIINTFHQYSVKLGHPDTLNQGEFKELVRKDLQNFLKKENKNEKVIEHIMEDLDTNADKQLSFEEFIMLMARLTWASHEKMHEGDEGPGHHHKPGLGEGTP
[5]
  Kd: 0.0373 µM
[6]
  Kd: 0.0223 µM
[7]
  Kd: 0.0438 µM
[8]
  Kd: 0.0235 µM
[9]
  binding at 10 nM S100A9 relative to its binding to CAP37: 2 fold
[10]
  Kd: 0.0092 µM

## B2
TLR4/MD-2 complex
  Binding of TLR4/MD-2 to coated protein/peptide (in words): low, but specific, interaction
TLR4/MD-2 complex; Kd 98 nM versus Kd 9.2 nM
  Fold lower affinity for TLR4 than for S100A9: ~10 fold
TLR4
  Fold higher concentration at which TLR4 activation begins, versus S100A9: approximately 100 fold
TLR4; 24 h, SEAP
  Concentration at which activation of TLR4 begins: 100 nM
[11]; CAP37 0.01 nM preincubated 1 hour with 10-nM S100A9, from 50% to 30%
  Decrease of TLR4 activation by S100A9: ~20%
[11]; CAP37 10 nM preincubated 1 hour with 10-nM S100A9
  Decrease of TLR4 activation by S100A9: 10%
[11]; CAP37 1 µM preincubated 1 hour with 10-nM S100A9
  Decrease of TLR4 activation by S100A9: no decrease
S100A8
  Interaction between CAP37 and S100A8 (in words): specific, but low, interaction
[12]
  Kd: 0.098 µM

## B3
[13]
  binding result: binds
